Test results published in ChEMBL document CHEMBL1125466, “Synthesis and antiulcer activity of N-substituted N'-[3-[3-(piperidinomethyl)phenoxy]propyl]ureas: histamine H2-receptor antagonists with a potent mucosal protective activity” (J Med Chem, 1992).

Tests used:
Histamine H2 receptor [1] = target: T1, Histamine H2 receptor (Cavia porcellus, UniProt P47747); assay: In vitro inhibitory activity against histamine H2-receptor in isolated Guinea pig right atria.; conditions: read-out: pA2 (converted)
Rattus norvegicus [2] = assay: In vivo gastric antisecretory activity in acute fistula rats; type: functional, Stomach; set-up: concentration or dose not given beside the values
Procedure, shortened: (§1)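 Male Donryu or Wistar rats, 170-310 g, fasted 24 h. Under urethane anesthesia the pylorus was ligated (acute fistula). Compound, suspended in 1% gum arabic, given intraduodenally after the second gastric juice collection, usually at 10 mg/kg. Acid output compared with vehicle mean. Percent inhibition given as mean ± SE, 2-5 animals per group.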

Rattus norvegicus [3] = assay: Gastric antisecretory activity in rat (in vivo); type: functional; procedure, shortened: as §1
Rattus norvegicus [4] = assay: In vivo gastric mucosal protective activity against gastric mucosal lesions induced by 0.6 N HCl in rats.; type: functional, Gastric mucosa; set-up: concentration or dose not given beside the values
Procedure, shortened: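 Male Donryu or Wistar rats, 150-230 g, deprived of food and water 24 h. Compound given orally (25 mg/kg) 1.5 h before 1 mL 0.6 N HCl po. Killed 1 h after HCl. Stomach fixed with 0.5% formalin, and glandular lesion lengths measured. Percent inhibition compared with vehicle, mean ± SE, 5-10 animals.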

Rattus norvegicus [5] = assay: In Vivo gastric Mucosal protective activity against gastric mucosal lesions induced by 0.6 N HCl in rats. (200 mg/kg, po); type: functional
Procedure, shortened: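 Oral dosing at 200 mg/kg, 1.5 h before 1 mL of 0.6 N HCl, in male Donryu or Wistar rats (150-230 g) deprived of food and water 24 h. Killed 1 h later. Stomach formalin-fixed and glandular lesion length scored against vehicle. Percent inhibition given as mean ± SE.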

Histamine H2 receptor [6] = target: T1, Histamine H2 receptor; assay: Compound was evaluated in vitro inhibitory activity against histamine H2 receptor in isolated Guinea pig right atria.; conditions: read-out: pA2 (converted)
Rattus norvegicus [7] = assay: In vivo gastric antisecretory activity in acute fistula rats.; type: functional, Stomach; procedure, shortened: as §1

T1 sequence (P47747 whole entry): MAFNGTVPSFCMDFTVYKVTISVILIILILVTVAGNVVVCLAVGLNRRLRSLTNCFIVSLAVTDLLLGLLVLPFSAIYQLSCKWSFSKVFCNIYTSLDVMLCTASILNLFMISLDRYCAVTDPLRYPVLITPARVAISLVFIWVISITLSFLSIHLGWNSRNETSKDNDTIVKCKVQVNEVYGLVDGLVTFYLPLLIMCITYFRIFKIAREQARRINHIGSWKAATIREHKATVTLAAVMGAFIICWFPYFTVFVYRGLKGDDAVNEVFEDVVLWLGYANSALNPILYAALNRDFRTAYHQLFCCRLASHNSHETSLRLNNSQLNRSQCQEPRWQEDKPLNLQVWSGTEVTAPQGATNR

`CCCNC(=O)NCCCOc1cccc(CN2CCCCC2)c1` gave a Kb (Histamine H2 receptor [1]) of 0.0977 µM, an Inhibition (Rattus norvegicus [2]) of 96.6% and an AS activity class (Rattus norvegicus [3]) of 3. The Inhibition (Rattus norvegicus [4]) was 73.5%.

With TEPRENONE the inhibition (Rattus norvegicus [5]; Gastric mucosa) was 42.7%.

Work on `O=C(NCCCOc1cccc(CN2CCCCC2)c1)Nc1cccc(C(F)(F)F)c1` yielded a Kb (Histamine H2 receptor [1]) of 0.813 µM, an Inhibition (Rattus norvegicus [2]) of 7.8% and an AS activity class (Rattus norvegicus [3]) of 1. The Inhibition (Rattus norvegicus [4]) was -4.9%.

`NC(N)=Nc1nc(CSCC/C(N)=N/S(N)(=O)=O)cs1` [FAMOTIDINE] was tested, and the Kb (Histamine H2 receptor [1]) was 0.1 µM and the Inhibition (Rattus norvegicus [5]) was 7.9%.

With `O=C(NCCCOc1cccc(CN2CCCCC2)c1)Nc1cccc([N+](=O)[O-])c1` the Kb (Histamine H2 receptor [1]) was 0.269 µM, the Inhibition (Rattus norvegicus [2]) was -23.9% and the AS activity class (Rattus norvegicus [3]) was 1. It also gave an Inhibition (Rattus norvegicus [4]) of 40.9%.

With `O=C(NCCCOc1cccc(CN2CCCCC2)c1)Nc1ccc(Cl)cc1` the Kb (Histamine H2 receptor [1]) was 0.631 µM, the Inhibition (Rattus norvegicus [2]) was 28.2% and the AS activity class (Rattus norvegicus [3]) was 1. For the same compound, the Inhibition (Rattus norvegicus [4]) was 33.9%.

In the case of `Nc1cccc(NC(=O)NCCCOc2cccc(CN3CCCCC3)c2)c1`, the Kb (Histamine H2 receptor [6]) was 0.155 µM, the AS activity class (Rattus norvegicus [3]) was 3 and the Inhibition (Rattus norvegicus [4]) was 47.2%. The Inhibition (Rattus norvegicus [7]) was 95%.

In the case of `COc1ccc(NC(=O)NCCCOc2cccc(CN3CCCCC3)c2)cc1`, the Kb (Histamine H2 receptor [1]) was 0.631 µM, the Inhibition (Rattus norvegicus [2]) was 73.5% and the AS activity class (Rattus norvegicus [3]) was 3. For the same compound, the Inhibition (Rattus norvegicus [4]) was 40.9%.

For `O=C(NCCCOc1cccc(CN2CCCCC2)c1)NCc1ccccc1`, the Kb (Histamine H2 receptor [1]) was 0.347 µM, the Inhibition (Rattus norvegicus [2]) was 54.2% and the AS activity class (Rattus norvegicus [3]) was 2. It also gave an Inhibition (Rattus norvegicus [4]) of 61%.

`CNC(=O)NCCCOc1cccc(CN2CCCCC2)c1` showed a Kb (Histamine H2 receptor [1]) of 0.155 µM, an Inhibition (Rattus norvegicus [2]) of 93.3% and an AS activity class (Rattus norvegicus [3]) of 3. It also gave an Inhibition (Rattus norvegicus [4]) of 64.7%.

`CNC(=C[N+](=O)[O-])NCCSCc1ccc(CN(C)C)o1` [RANITIDINE] showed a Kb (Histamine H2 receptor [6]) of 0.0646 µM and an Inhibition (Rattus norvegicus [5]) of -16.8%.

For `COc1ccc(OC)c(NC(=O)NCCCOc2cccc(CN3CCCCC3)c2)c1`, the Kb (Histamine H2 receptor [1]) was 0.158 µM, the Inhibition (Rattus norvegicus [2]) was -30.8% and the AS activity class (Rattus norvegicus [3]) was 1. The Inhibition (Rattus norvegicus [4]) was 34.7%.

Compound `CC(C)CNC(=O)NCCCOc1cccc(CN2CCCCC2)c1` has a Kb (Histamine H2 receptor [1]) of 0.17 µM, an Inhibition (Rattus norvegicus [2]) of 40.3% and an AS activity class (Rattus norvegicus [3]) of 2. The Inhibition (Rattus norvegicus [4]) was 43.3%.

Work on `O=C(NCCF)NCCCOc1cccc(CN2CCCCC2)c1` yielded a Kb (Histamine H2 receptor [1]) of 0.0851 µM, an Inhibition (Rattus norvegicus [2]) of 98.7% and an AS activity class (Rattus norvegicus [3]) of 3. The Inhibition (Rattus norvegicus [4]) was 36%.

`COc1ccc(N/C(S)=N/CCCOc2cccc(CN3CCCCC3)c2)cc1` gave a Kb (Histamine H2 receptor [1]) of 4.37 µM, an Inhibition (Rattus norvegicus [2]) of -5.5% and an Inhibition (Rattus norvegicus [4]) of 51.6%.

With `O=C(NCCCOc1cccc(CN2CCCCC2)c1)Nc1ccc([N+](=O)[O-])cc1` the Kb (Histamine H2 receptor [6]) was 0.178 µM, the AS activity class (Rattus norvegicus [3]) was 1 and the Inhibition (Rattus norvegicus [4]) was 23.4%. It also gave an Inhibition (Rattus norvegicus [7]) of 9%.

Compound `CCC(C)NC(=O)NCCCOc1cccc(CN2CCCCC2)c1` (stereo unspecified) has a Kb (Histamine H2 receptor [1]) of 0.0955 µM, an Inhibition (Rattus norvegicus [2]) of 55.1% and an AS activity class (Rattus norvegicus [3]) of 2. It also gave an Inhibition (Rattus norvegicus [4]) of 17.7%.

`CCCCNC(=O)NCCCOc1cccc(CN2CCCCC2)c1` showed a Kb (Histamine H2 receptor [1]) of 0.0813 µM, an Inhibition (Rattus norvegicus [2]) of 83% and an AS activity class (Rattus norvegicus [3]) of 3. For the same compound, the Inhibition (Rattus norvegicus [4]) was 67.5%.

Compound `CC(C)(C)NC(=O)NCCCOc1cccc(CN2CCCCC2)c1` has a Kb (Histamine H2 receptor [1]) of 2.09 µM, an Inhibition (Rattus norvegicus [2]) of -56% and an AS activity class (Rattus norvegicus [3]) of 1. It also gave an Inhibition (Rattus norvegicus [4]) of 28.5%.

`CCOc1ccc(NC(=O)NCCCOc2cccc(CN3CCCCC3)c2)cc1` showed a Kb (Histamine H2 receptor [1]) of 0.49 µM, an Inhibition (Rattus norvegicus [2]) of 54.1% and an AS activity class (Rattus norvegicus [3]) of 2. It also gave an Inhibition (Rattus norvegicus [4]) of 32.7%.

Work on `COc1ccccc1NC(=O)NCCCOc1cccc(CN2CCCCC2)c1` yielded a Kb (Histamine H2 receptor [1]) of 0.776 µM, an Inhibition (Rattus norvegicus [2]) of -57.4% and an AS activity class (Rattus norvegicus [3]) of 1. It also gave an Inhibition (Rattus norvegicus [4]) of 31.7%.

For `Cc1ccc(NC(=O)NCCCOc2cccc(CN3CCCCC3)c2)cc1`, the Kb (Histamine H2 receptor [1]) was 0.631 µM, the Inhibition (Rattus norvegicus [2]) was -45.5% and the AS activity class (Rattus norvegicus [3]) was 1. It also gave an Inhibition (Rattus norvegicus [4]) of 40.1%.

`O=C(NCCCOc1cccc(CN2CCCCC2)c1)Nc1ccccc1` was tested, and the Kb (Histamine H2 receptor [1]) was 0.126 µM, the Inhibition (Rattus norvegicus [2]) was 12.6% and the AS activity class (Rattus norvegicus [3]) was 1. The Inhibition (Rattus norvegicus [4]) was 44.3%.

In the case of `O=C(NCCCOc1cccc(CN2CCCCC2)c1)NC1CCCCC1`, the Kb (Histamine H2 receptor [1]) was 0.0437 µM, the Inhibition (Rattus norvegicus [2]) was 77.9% and the AS activity class (Rattus norvegicus [3]) was 3. The Inhibition (Rattus norvegicus [4]) was 39.3%.

`COc1cccc(NC(=O)NCCCOc2cccc(CN3CCCCC3)c2)c1` showed a Kb (Histamine H2 receptor [1]) of 0.2 µM, an Inhibition (Rattus norvegicus [2]) of 53.2% and an AS activity class (Rattus norvegicus [3]) of 2. For the same compound, the Inhibition (Rattus norvegicus [4]) was 48.2%.

Compound `O=C(NCCCOc1cccc(CN2CCCCC2)c1)NC1CC1` has a Kb (Histamine H2 receptor [1]) of 0.0479 µM, an Inhibition (Rattus norvegicus [2]) of 87.5% and an AS activity class (Rattus norvegicus [3]) of 3. It also gave an Inhibition (Rattus norvegicus [4]) of 49.4%.

In the case of `O=C(NCCCOc1cccc(CN2CCCCC2)c1)Nc1ccc2c(c1)OCO2`, the Kb (Histamine H2 receptor [1]) was 0.288 µM, the Inhibition (Rattus norvegicus [2]) was 48.9% and the AS activity class (Rattus norvegicus [3]) was 2. For the same compound, the Inhibition (Rattus norvegicus [4]) was 47.1%.

For `O=C(NCCCOc1cccc(CN2CCCCC2)c1)Nc1ccc(C(F)(F)F)cc1`, the Kb (Histamine H2 receptor [1]) was 1.7 µM, the Inhibition (Rattus norvegicus [2]) was 3.8% and the AS activity class (Rattus norvegicus [3]) was 1. It also gave an Inhibition (Rattus norvegicus [4]) of 51%.

`CN/C(=N\CCSCc1nc[nH]c1C)NC#N` [CIMETIDINE] was tested, and the Inhibition (Rattus norvegicus [5]) was -42.2%.

`CCNC(=O)NCCCOc1cccc(CN2CCCCC2)c1` [DALCOTIDINE] was tested, and the Kb (Histamine H2 receptor [1]) was 0.0407 µM, the Inhibition (Rattus norvegicus [2]) was 71.8% and the AS activity class (Rattus norvegicus [3]) was 3. It also gave an Inhibition (Rattus norvegicus [4]) of 77.9%.

Work on `CC(C)NC(=O)NCCCOc1cccc(CN2CCCCC2)c1` yielded a Kb (Histamine H2 receptor [1]) of 0.0437 µM, an Inhibition (Rattus norvegicus [2]) of 71.3% and an AS activity class (Rattus norvegicus [3]) of 3. The Inhibition (Rattus norvegicus [4]) was 72.9%.

`O=C(NCCCOc1cccc(CN2CCCCC2)c1)Nc1cccc(Cl)c1` was tested, and the Kb (Histamine H2 receptor [1]) was 0.316 µM, the Inhibition (Rattus norvegicus [2]) was -44.9% and the AS activity class (Rattus norvegicus [3]) was 1. It also gave an Inhibition (Rattus norvegicus [4]) of 43.3%.

Compound `COc1ccc(NC(=O)NCCCOc2cccc(CN3CCCCC3)c2)c(OC)c1` has a Kb (Histamine H2 receptor [1]) of 2.24 µM, an Inhibition (Rattus norvegicus [2]) of 13.1% and an AS activity class (Rattus norvegicus [3]) of 1. It also gave an Inhibition (Rattus norvegicus [4]) of 55.7%.
